# Laboratory results reported in ChEMBL document CHEMBL1129636 (J Med Chem, 1996).
# Tests used:
# [1] = biological target: T1, Glutamate receptor ionotropic, kainate 2 (Homo sapiens, UniProt Q13002); test: Inhibition of [3H]kainate binding at ionotropic glutamate receptor kainate 2
# Outline: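 Frozen EAA4-9 cells (HEK293 stably expressing human GluR6) lysed in ice-cold water and pelleted at 50000g. Membranes washed in 50 mM Tris-HCl, pH 7.5 at 5 °C, to remove glutamate. Nonspecific binding defined with 1 mM L-glutamate, and bound ligand separated by centrifugation. Ki reported.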
# [2] = biological target: T1, Glutamate receptor ionotropic, kainate 2; test: Electrophysiological activity at 1 uM domoate from HEK293 cells transfected with ionotropic glutamate receptor kainate 2; assay type: functional, cell-based
# Outline: (§1)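 Whole-cell voltage clamp (tight-seal patch clamp) of HEK293 line EAA4-9 stably expressing human GluR6, with cells plated on glass coverslips. Bath: NaCl 138, CaCl2 5, MgCl2 1, KCl 5, HEPES 10, glucose 10 mM, pH 7.4. Pipette: KCl 140, MgCl2 1, HEPES 10, EGTA 0.1 mM, pH 7.2. Test agonist at 1, 10 or 30 uM by bath perfusion with 2.5 uM concanavalin A. Inward current expressed as percent of the response to 1 uM domoate.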
# [3] = biological target: T1, Glutamate receptor ionotropic, kainate 2; test: Electrophysiological activity at 10 uM domoate from HEK293 cells transfected with Ionotropic glutamate receptor kainate 2; assay type: functional, cell-based; outline: as §1
# [4] = biological target: T1, Glutamate receptor ionotropic, kainate 2; test: Electrophysiological activity at 30 uM domoate from HEK293 cells transfected with ionotropic glutamate receptor kainate 2; assay type: functional, cell-based; outline: as §1
# [5] = biological target: Glutamate receptor ionotropic, kainate 2 (Rattus norvegicus, UniProt P42260); test: Inhibition of [3H]kainate binding at rat forebrain ionotropic glutamate receptor kainate 2
# Chain of Glutamate receptor ionotropic, kainate 2 (Rattus norvegicus, UniProt P42260) (P42260 whole entry): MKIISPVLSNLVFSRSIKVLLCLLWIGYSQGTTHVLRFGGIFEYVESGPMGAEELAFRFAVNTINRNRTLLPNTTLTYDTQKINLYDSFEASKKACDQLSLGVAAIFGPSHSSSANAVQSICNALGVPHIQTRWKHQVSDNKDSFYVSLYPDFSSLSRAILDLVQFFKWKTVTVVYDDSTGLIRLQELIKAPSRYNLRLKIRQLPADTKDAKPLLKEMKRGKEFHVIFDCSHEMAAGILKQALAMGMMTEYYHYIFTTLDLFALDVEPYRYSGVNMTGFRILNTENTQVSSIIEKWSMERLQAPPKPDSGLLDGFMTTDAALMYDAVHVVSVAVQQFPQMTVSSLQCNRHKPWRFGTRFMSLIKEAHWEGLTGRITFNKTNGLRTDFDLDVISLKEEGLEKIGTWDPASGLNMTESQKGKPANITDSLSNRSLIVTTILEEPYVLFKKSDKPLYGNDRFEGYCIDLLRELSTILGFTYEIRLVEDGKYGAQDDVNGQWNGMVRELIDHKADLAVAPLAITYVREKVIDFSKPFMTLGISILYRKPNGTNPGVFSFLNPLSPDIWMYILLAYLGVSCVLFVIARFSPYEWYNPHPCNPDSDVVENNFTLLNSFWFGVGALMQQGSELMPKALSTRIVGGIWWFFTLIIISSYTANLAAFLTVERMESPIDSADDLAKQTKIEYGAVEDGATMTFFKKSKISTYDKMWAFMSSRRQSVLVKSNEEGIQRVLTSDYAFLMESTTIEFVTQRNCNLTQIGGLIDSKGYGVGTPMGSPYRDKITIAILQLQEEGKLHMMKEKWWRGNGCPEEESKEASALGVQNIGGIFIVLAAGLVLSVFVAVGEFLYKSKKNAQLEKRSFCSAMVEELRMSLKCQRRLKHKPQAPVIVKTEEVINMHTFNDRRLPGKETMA
# T1 sequence (Q13002 whole entry, the tested form may be a part): as the sequence (P42260 whole entry) above, with S5F, V7I, L11P, S14R, S16T, I17V, V19L, V494A counted along it
SMILES,Ki [1],Response [2],Response [3],Response [4],Ki [5]
C=C(c1cccc(-c2ccccc2)c1)[C@@H]1CN[C@H](C(=O)O)[C@H]1CC(=O)O,3110 nM,0%,0%,0%,
C=C(c1ccc(OCCc2ccccc2)c(C)c1)[C@H]1CN[C@H](C(=O)O)[C@H]1CC(=O)O,129 nM,12%,64%,71%,
C=C(c1ccccc1)[C@@H]1CN[C@H](C(=O)O)[C@H]1CC(=O)O,6970 nM,Neurotoxic,Neurotoxic,Neurotoxic,230 nM
C=C(c1cccc(OCCc2ccccc2)c1)[C@H]1CN[C@H](C(=O)O)[C@H]1CC(=O)O,667 nM,6%,43%,70%,16 nM
C=C(c1ccc(CC)cc1)[C@H]1CN[C@H](C(=O)O)[C@H]1CC(=O)O,82.2 nM,22%,63%,73%,7.7 nM
C=C(c1ccc(F)cc1)[C@H]1CN[C@H](C(=O)O)[C@H]1CC(=O)O,38.4 nM,43%,76%,78%,2.7 nM
C=C(c1ccc(C)c(C)c1)[C@H]1CN[C@H](C(=O)O)[C@H]1CC(=O)O,108 nM,50%,89%,98%,2.3 nM
C=C(c1ccc(CCC)cc1)[C@H]1CN[C@H](C(=O)O)[C@H]1CC(=O)O,147 nM,24%,54%,66%,3.6 nM
C=C(C)c1ccc(C(=C)[C@@H]2CN[C@H](C(=O)O)[C@H]2CC(=O)O)cc1,2300 nM,,,,5400 nM
C=C(C)c1ccc(C(=C)[C@H]2CN[C@H](C(=O)O)[C@H]2CC(=O)O)cc1,132 nM,17%,61%,66%,3.6 nM
C=C(c1cccc(OC)c1)[C@H]1CN[C@H](C(=O)O)[C@H]1CC(=O)O,93.5 nM,46%,77%,87%,3.5 nM
C=C(c1ccc(OCCc2ccccc2)c(OC)c1)[C@H]1CN[C@H](C(=O)O)[C@H]1CC(=O)O,1280 nM,2%,20%,44%,
C=C(c1ccc(C)cc1)[C@H]1CN[C@H](C(=O)O)[C@H]1CC(=O)O,41.1 nM,61%,72%,76%,2.6 nM
C=C(c1ccc(OCCc2ccccc2)cc1)[C@H]1CN[C@H](C(=O)O)[C@H]1CC(=O)O,126 nM,16%,52%,66%,6.2 nM
C=C(c1cccc(-c2ccccc2)c1)[C@H]1CN[C@H](C(=O)O)[C@H]1CC(=O)O,90.6 nM,65%,98%,103%,2.1 nM
C=C(c1cccc(C)c1)[C@H]1CN[C@H](C(=O)O)[C@H]1CC(=O)O,123 nM,29%,75%,74%,2.2 nM
C=C(c1ccc(C(C)(C)C)cc1)[C@H]1CN[C@H](C(=O)O)[C@H]1CC(=O)O,263 nM,8%,31%,46%,18.5 nM
C=C(c1ccc(OC)cc1)[C@H]1CN[C@H](C(=O)O)[C@H]1CC(=O)O,57.4 nM,37%,76%,82%,3.9 nM

SMILES,Ki [1],Response [2],Response [3],Response [4],Ki [5]
C=C(c1cccc(OCCC(c2ccccc2)c2ccccc2)c1)[C@H]1CN[C@H](C(=O)O)[C@H]1CC(=O)O,2420 nM,3%,6%,14%,210 nM
C=C(c1ccc(Cl)cc1)[C@H]1CN[C@H](C(=O)O)[C@H]1CC(=O)O,31.7 nM,52%,78%,83%,3.9 nM
C=C(c1ccc(CCCC)cc1)[C@H]1CN[C@H](C(=O)O)[C@H]1CC(=O)O,146 nM,11%,57%,63%,4.8 nM
C=C(c1ccc(OCCCCC)c(C)c1)[C@H]1CN[C@H](C(=O)O)[C@H]1CC(=O)O,663 nM,17%,46%,58%,
C=C(c1cccc(OCCCC)c1)[C@H]1CN[C@H](C(=O)O)[C@H]1CC(=O)O,275 nM,5%,8%,40%,23.3 nM
C=C(c1ccccc1)[C@H]1CN[C@H](C(=O)O)[C@H]1CC(=O)O,29.8 nM,48%,81%,80%,1.6 nM
CC(c1ccccc1)[C@H]1CN[C@H](C(=O)O)[C@H]1CC(=O)O (some centres undefined),> 10000 nM,0%,0%,0%,
C=C(c1ccc(Oc2ccccc2)cc1)[C@H]1CN[C@H](C(=O)O)[C@H]1CC(=O)O,210 nM,15%,59%,62%,11.9 nM
C=C(c1ccc(OCCCCCc2ccccc2)cc1)[C@H]1CN[C@H](C(=O)O)[C@H]1CC(=O)O,1300 nM,0%,13%,27%,126 nM
C=C(CC)c1ccc(C(=C)[C@H]2CN[C@H](C(=O)O)[C@H]2CC(=O)O)cc1,288 nM,15%,38%,52%,9 nM
C=C(C)[C@H]1CN[C@H](C(=O)O)[C@H]1CC(=O)O,,39%,85%,101%,
C=C(c1cc(C)cc(C)c1)[C@H]1CN[C@H](C(=O)O)[C@H]1CC(=O)O,169 nM,23%,73%,108%,9.5 nM
C=C(c1ccc(F)c(C)c1)[C@H]1CN[C@H](C(=O)O)[C@H]1CC(=O)O,54.3 nM,38%,76%,100%,1.9 nM
C=C(c1cccc(OCCC(c2ccccc2)c2ccccc2)c1)[C@@H]1CN[C@H](C(=O)O)[C@H]1CC(=O)O,> 10000 nM,0%,0%,0%,3000 nM
C=C(c1ccc(OCCCC)cc1)[C@H]1CN[C@H](C(=O)O)[C@H]1CC(=O)O,147 nM,33%,86%,99%,2.8 nM
CC(c1cccc(-c2ccccc2)c1)[C@H]1CN[C@H](C(=O)O)[C@H]1CC(=O)O (some centres undefined),> 10000 nM,12%,14%,16%,
C=C(c1ccc(-c2ccccc2)cc1)[C@H]1CN[C@H](C(=O)O)[C@H]1CC(=O)O,131 nM,36%,58%,66%,9.1 nM
